We go through ten compounds from ChEMBL document CHEMBL1158763, “Cytotoxic arylnaphthalene lignans from a Vietnamese acanthaceae, Justicia patentiflora” (J Nat Prod, 2005).

For data set [1], the system named is KB. Put plainly: Cytotoxicity against human KB cells. The class given is functional, cell-based.
Data set [2] concerns HCT-116. Put plainly: Cytotoxicity against human HCT116 cells. The class given is functional, cell-based.
The subject of data set [3] is MCF7. Nature of the data set: Cytotoxicity against doxorubicin-sensitive human MCF7 cells. The class given is functional, cell-based.
Data set [4] concerns MCF7. Put plainly: Cytotoxicity against doxorubicin-resistant human MCF7 cells. The class given is functional, cell-based. The method in brief:
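Doxorubicin-resistant MCF-7 line derived by prolonged doxorubicin treatment of MCF-7 cells; cytotoxicity assay run per a previously published procedure.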

Data set [5] deals with P388. Nature of the data set: Antitumor activity against mouse P388 cells implanted in CDF1 mouse assessed as reduction in body weight at 2.5 mg/kg, ip administered 1 day following implantation. The class given is functional, organism-based. Further details: dose 2.5 mg/kg. The method, boiled down: (§1)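 10^6 P388 (or P388/F 11782) murine leukemia cells implanted i.v. into CDF1 mice on day zero; single i.p. dose (2.5 or 5 mg/kg) given the day after implantation. Mice weighed twice weekly during treatment, weekly thereafter. Antitumor activity judged by increase in lifespan: ILS (%) = T/C − 100, T/C = median survival treated/control × 100.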

The test system of data set [6] is HCT-116. Put plainly: Cell cycle arrest in human HCT116 cells assessed as accumulation at G0/G1 phase at 10 nM after 48 hrs by flow cytometry. The class given is functional. (Flow cytometry measures light scatter and fluorescence of single cells or particles in a stream.)
In data set [7] the test system is Mus musculus. Nature of the data set: Toxicity in mouse P388 cells implanted in CDF1 mouse assessed as induction of death at 5 mg/kg, ip administered 1 day following implantation. The class given is organism-based. More on the design: dose 5 mg/kg, route intraperitoneal. As to conditions: in vivo, 24 h. The method, boiled down: as §1
Data set [8] concerns HCT-116. Nature of the data set: Cell cycle arrest in human HCT116 cells assessed as accumulation at G2/M phase at 10 nM after 48 hrs by flow cytometry. The class given is functional.
Data set [9] relates to HCT-116. Nature of the data set: Cell cycle arrest in human HCT116 cells assessed as accumulation at S phase at 10 nM after 48 hrs by flow cytometry. The class given is functional.
Data set [10] has as its system MCF7. Put plainly: Cell cycle arrest in human MCF7 cells assessed as accumulation at G0/G1 phase at 10 nM after 48 hrs. The class given is functional, cell-based.

Active and inactive are the calls of the source. No cut-off for these calls is given here.

As usually defined, the IC50 is the concentration that inhibits the measured activity by half. Higher therefore signals lower potency. For the compound `CC(=O)O[C@@]12CO[C@@H]1C[C@H](O)[C@@]1(C)C(=O)[C@H](O)C3=C(C)[C@@H](OC(=O)[C@H](O)[C@@H](NC(=O)OC(C)(C)C)c4ccccc4)C[C@@](O)([C@@H](OC(=O)c4ccccc4)[C@H]21)C3(C)C` [DOCETAXEL], the values for the IC50 in data set [1], in data set [2] and in data set [3] were 0.002 µM, 0.004 µM and 0.02 µM, respectively.
With `COc1cc2c(O[C@@H]3O[C@H](CO[C@@H]4OC[C@H](OC(C)=O)[C@H](OC(C)=O)[C@H]4OC(C)=O)[C@H](OC(C)=O)[C@H](OC(C)=O)[C@H]3OC(C)=O)c3c(c(-c4ccc5c(c4)OCO5)c2cc1OC)C(=O)OC3`, the IC50 in data set [1] was 0.18 µM; in data set [2] it was 0.26 µM; in data set [3] it was 0.08 µM; in [4], 8 µM.
Take `COc1cc2c(O[C@H]3O[C@@H](C)[C@@H](O)[C@@H](O)[C@@H]3O)c3c(c(-c4ccc5c(c4)OCO5)c2cc1OC)C(=O)OC3` [PATENTIFLORIN B]: the IC50 in data set [1] stood at 0.006 µM; in data set [2], 0.25 µM; in data set [3] it was 0.3 µM.
As for `COc1cc2c(O[C@H]3O[C@@H](C)[C@@H](OC(C)=O)[C@@H](O)[C@@H]3O)c3c(c(-c4ccc5c(c4)OCO5)c2cc1OC)C(=O)OC3` [4'-O-ACETYLPATENTIFLORIN B], the IC50 in [1] came out at 0.024 µM; in [2] it was 0.03 µM; in [3] it was 0.012 µM; in data set [4], 0.1 µM.
On to `COc1cc2c(O[C@H]3O[C@@H](C)[C@@H](OC(C)=O)[C@@H](OC(C)=O)[C@@H]3OC(C)=O)c3c(c(-c4ccc5c(c4)OCO5)c2cc1OC)C(=O)OC3`, for which the IC50 in [1] is 0.02 µM; in [2], 0.035 µM; in [3], 0.045 µM.
As to `COc1cc2c(O[C@@H]3O[C@H](CO[C@@H]4OC[C@H](O)[C@H](O)[C@H]4O)[C@H](OC(C)=O)[C@H](OC(C)=O)[C@H]3O)c3c(c(-c4ccc5c(c4)OCO5)c2cc1OC)C(=O)OC3` [4'-O-ACETYLMANANTHOSIDE B], the IC50 in [1] was 0.5 µM; in [2], 1.2 µM; in data set [3], 0.26 µM; in data set [4], 2.2 µM.
As for `COc1cc2c(O[C@@H]3O[C@H](C)[C@@H](O)[C@H](O)[C@H]3O)c3c(c(-c4ccc5c(c4)OCO5)c2cc1OC)C(=O)OC3` [PATENTIFLORIN A], in data set [5], the result was inactive. Also, the IC50 is 0.004 µM in data set [1], 0.012 µM in data set [2], 0.003 µM in data set [3] and 0.04 µM in data set [4]. Further, the Activity in data set [6] was 41.9%; in [7], “Toxic”; in data set [8] it was 13.5%; in data set [9], 43.4%. Further, the outcome in data set [10] was Active.
In turn, `O=C(CC(CO)C(=O)c1ccc2c(c1)OCO2)c1ccc2c(c1)OCO2` (stereo not drawn) [JUSTIFLORINOL] returned an IC50 in data set [1] of more than 10 µM.
On to `COc1cc2c(O[C@@H]3O[C@H](C)[C@@H](OC(C)=O)[C@H](OC(C)=O)[C@H]3OC(C)=O)c3c(c(-c4ccc5c(c4)OCO5)c2cc1OC)C(=O)OC3`, for which the IC50 in data set [1] was determined as 0.014 µM; in data set [2], 0.016 µM; in [3], 0.002 µM; in data set [4], 0.065 µM.
For the compound `COc1cc(OC)c2c(-c3ccc4c(c3)OCO4)c3c(c(OC)c2c1O)COC3=O` [JUSTICINOL], the IC50 in [1] is 0.3 µM; in data set [3] it was 0.36 µM.
